Results published in ChEMBL document CHEMBL4190310, “Identification of 3,4-dihydro-2H-thiochromene 1,1-dioxide derivatives with a phenoxyethylamine group as highly potent and selective α1D adrenoceptor antagonists” (Eur J Med Chem, 2017).

Assays:
[1] = target: T1, Alpha-1A adrenergic receptor (Homo sapiens, UniProt P35348); test: Displacement of 7-methoxy-[3H]-prazosin from human alpha1A-adrenoreceptor expressed in CHOK1 cell membranes after 60 mins by TopCount liquid scintillation counting method
T1 sequence (P35348 whole entry): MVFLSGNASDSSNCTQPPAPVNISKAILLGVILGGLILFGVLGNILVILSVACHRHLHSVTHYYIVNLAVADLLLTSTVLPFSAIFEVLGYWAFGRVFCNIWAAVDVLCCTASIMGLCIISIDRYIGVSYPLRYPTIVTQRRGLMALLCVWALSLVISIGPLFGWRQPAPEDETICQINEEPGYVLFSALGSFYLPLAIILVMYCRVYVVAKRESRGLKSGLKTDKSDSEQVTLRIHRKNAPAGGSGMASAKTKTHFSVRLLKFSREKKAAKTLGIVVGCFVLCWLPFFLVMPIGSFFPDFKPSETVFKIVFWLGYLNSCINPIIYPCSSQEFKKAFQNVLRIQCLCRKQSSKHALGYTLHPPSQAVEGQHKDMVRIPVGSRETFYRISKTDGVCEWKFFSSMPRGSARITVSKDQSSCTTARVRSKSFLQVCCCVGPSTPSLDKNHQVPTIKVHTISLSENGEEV
How it was run: (§1)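 Membranes (10 µg protein per receptor subtype) incubated with 2.5 nmol/L 7-methoxy-[3H]-prazosin and test compound at 12 concentrations. Buffer: 50 mmol/L Tris-HCl pH 7.5, 10 mmol/L MgCl2, 5 mmol/L EDTA, 0.5% BSA. Incubated 60 min at room temperature, then filtered on GF/C and washed with Tris-HCl. Nonspecific binding set with 10 µmol/L phentolamine. IC50 from logistic regression; Ki = IC50/(1 + [ligand]/Kd).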

[2] = target: T2, Alpha-1B adrenergic receptor (Homo sapiens, UniProt P35368); test: Displacement of 7-methoxy-[3H]-prazosin from human alpha1B-adrenoreceptor expressed in CHOK1 cell membranes after 60 mins by TopCount liquid scintillation counting method; how it was run: as §1
T2 sequence (P35368 whole entry): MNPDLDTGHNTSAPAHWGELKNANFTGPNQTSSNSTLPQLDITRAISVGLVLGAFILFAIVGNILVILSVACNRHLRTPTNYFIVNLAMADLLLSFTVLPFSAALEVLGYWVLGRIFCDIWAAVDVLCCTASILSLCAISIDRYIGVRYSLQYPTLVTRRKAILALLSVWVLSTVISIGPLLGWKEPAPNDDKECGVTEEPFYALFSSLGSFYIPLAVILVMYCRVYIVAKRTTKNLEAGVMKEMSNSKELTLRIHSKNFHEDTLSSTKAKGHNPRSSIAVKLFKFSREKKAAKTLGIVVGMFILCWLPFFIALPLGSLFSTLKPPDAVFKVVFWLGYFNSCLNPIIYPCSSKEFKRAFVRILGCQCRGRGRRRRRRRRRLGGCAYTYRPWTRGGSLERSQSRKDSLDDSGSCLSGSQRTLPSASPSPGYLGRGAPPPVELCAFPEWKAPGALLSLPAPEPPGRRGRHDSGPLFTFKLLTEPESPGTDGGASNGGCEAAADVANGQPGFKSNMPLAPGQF

[3] = target: T3, Alpha-1D adrenergic receptor (Homo sapiens, UniProt P25100); test: Displacement of 7-methoxy-[3H]-prazosin from human alpha1D-adrenoreceptor expressed in CHOK1 cell membranes after 60 mins by TopCount liquid scintillation counting method; how it was run: as §1
T3 sequence (P25100 whole entry): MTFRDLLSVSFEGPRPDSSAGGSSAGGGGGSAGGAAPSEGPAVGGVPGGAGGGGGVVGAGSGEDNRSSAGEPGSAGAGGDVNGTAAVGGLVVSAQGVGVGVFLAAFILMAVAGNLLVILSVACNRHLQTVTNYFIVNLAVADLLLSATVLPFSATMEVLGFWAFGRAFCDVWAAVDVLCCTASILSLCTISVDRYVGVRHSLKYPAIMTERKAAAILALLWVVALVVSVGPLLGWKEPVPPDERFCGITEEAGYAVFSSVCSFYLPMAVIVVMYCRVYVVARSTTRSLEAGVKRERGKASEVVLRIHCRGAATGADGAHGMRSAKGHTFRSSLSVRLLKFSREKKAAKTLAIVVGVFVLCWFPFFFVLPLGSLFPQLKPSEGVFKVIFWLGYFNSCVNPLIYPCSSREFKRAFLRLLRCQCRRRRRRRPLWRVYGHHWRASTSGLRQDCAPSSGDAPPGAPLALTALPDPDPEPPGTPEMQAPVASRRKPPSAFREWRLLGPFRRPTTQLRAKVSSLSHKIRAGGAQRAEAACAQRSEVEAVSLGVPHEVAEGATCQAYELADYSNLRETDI

CYP3A4 = CYP3A4 (Homo sapiens, UniProt P08684); test: Inhibition of human microsomal CYP3A4 at 10 uM after 10 mins by LC-MS/MS analysis relative to control; format: ADME; conditions: microsomes
How it was run: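 Reversible inhibition test. Midazolam substrate incubated with 0.1 mg/mL human liver microsomes and 10 µM test compound for 10 min at 37 °C. Stopped with acetonitrile/water.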

Homo sapiens [4] = species: Homo sapiens; test: Selectivity ratio of Ki for human alpha1B-adrenoreceptor to Ki for human alpha1D-adrenoreceptor
Homo sapiens [5] = species: Homo sapiens; test: Selectivity ratio of Ki for human alpha1A-adrenoreceptor to Ki for human alpha1D-adrenoreceptor
[6] = target: T4, Alpha-1D adrenergic receptor (Rattus norvegicus) (UniProt P23944); test: Antagonist activity at alpha1D-adrenoreceptor in Wistar rat bladder strips assessed as relaxation of PHE-induced contractile response after 30 mins; format: functional
T4 sequence (whole entry): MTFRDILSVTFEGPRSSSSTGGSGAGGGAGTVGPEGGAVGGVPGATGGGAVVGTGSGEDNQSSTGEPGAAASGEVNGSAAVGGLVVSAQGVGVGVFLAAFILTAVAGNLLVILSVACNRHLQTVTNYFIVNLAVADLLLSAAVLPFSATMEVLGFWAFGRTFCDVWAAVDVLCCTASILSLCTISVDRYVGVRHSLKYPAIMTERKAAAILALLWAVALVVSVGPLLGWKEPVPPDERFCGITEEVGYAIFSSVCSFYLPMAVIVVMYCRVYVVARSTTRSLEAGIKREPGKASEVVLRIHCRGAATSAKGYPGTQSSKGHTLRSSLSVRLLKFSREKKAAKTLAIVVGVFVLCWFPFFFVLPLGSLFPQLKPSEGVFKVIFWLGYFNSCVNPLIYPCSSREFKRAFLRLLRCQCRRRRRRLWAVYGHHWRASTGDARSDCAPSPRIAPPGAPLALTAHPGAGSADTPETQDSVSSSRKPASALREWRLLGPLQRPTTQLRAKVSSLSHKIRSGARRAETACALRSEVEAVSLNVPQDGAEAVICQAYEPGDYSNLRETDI

CYP3A4, sequence (P08684 whole entry): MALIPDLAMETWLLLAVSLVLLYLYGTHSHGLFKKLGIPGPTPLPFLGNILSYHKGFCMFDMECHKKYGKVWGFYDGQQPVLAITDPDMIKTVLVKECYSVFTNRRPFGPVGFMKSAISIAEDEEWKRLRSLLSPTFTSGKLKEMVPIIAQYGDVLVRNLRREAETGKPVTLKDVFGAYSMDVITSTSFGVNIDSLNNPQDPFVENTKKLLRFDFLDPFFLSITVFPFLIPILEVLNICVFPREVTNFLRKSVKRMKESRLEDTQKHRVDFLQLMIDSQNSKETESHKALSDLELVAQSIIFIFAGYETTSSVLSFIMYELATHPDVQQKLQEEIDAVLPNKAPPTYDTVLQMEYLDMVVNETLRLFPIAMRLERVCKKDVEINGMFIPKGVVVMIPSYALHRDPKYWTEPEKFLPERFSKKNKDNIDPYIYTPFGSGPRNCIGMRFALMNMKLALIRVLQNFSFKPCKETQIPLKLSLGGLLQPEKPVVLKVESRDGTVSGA

Ki [1] | Ki [2] | Ki [3] | inhibition at 10 min, 10 µM (CYP3A4) | Ratio Ki (Homo sapiens [4]) | Ratio Ki (Homo sapiens [5]) | IC30 [6] | Structure (SMILES)
1200 nM | > 1200 nM | 62 nM | 26.7% | > 20 | 19 | – | CNc1ccc2c(c1)[C@H](NCCOc1cc(F)ccc1F)CCS2(=O)=O
350 nM | 430 nM | 0.85 nM | 26.1% | 510 | 410 | 80 nM | CNc1ccc2c(c1)C(NCCOc1cc(F)ccc1F)CCS2(=O)=O (stereo unspecified)
130 nM | 150 nM | 0.3 nM | 20.7% | 500 | 430 | 5.5 nM | CNc1ccc2c(c1)[C@@H](NCCOc1cc(F)ccc1F)CCS2(=O)=O
– | – | 17 nM | 26.5% | – | – | – | O=S1(=O)CCC(NCCOc2cc(F)ccc2F)c2ccccc21 (stereo unspecified)
– | – | 86 nM | 12.5% | – | – | – | NC(=O)c1ccc2c(c1)C(NCCOc1cc(F)ccc1F)CCS2(=O)=O (stereo unspecified)
– | – | 310 nM | 5.2% | – | – | – | CS(=O)(=O)c1ccc2c(c1)C(NCCOc1cc(F)ccc1F)CCS2(=O)=O (stereo unspecified)
– | – | 12 nM | 23.1% | – | – | – | O=S1(=O)CCC(NCCOc2cc(F)ccc2F)c2cc(F)ccc21 (stereo unspecified)
– | – | 1.5 nM | 22.7% | – | – | – | COc1ccc2c(c1)C(NCCOc1cc(F)ccc1F)CCS2(=O)=O (stereo unspecified)

The remaining lines, values behind:

Structure (SMILES) | Ki [1] | Ki [2] | Ki [3] | inhibition at 10 min, 10 µM (CYP3A4) | Ratio Ki (Homo sapiens [4]) | Ratio Ki (Homo sapiens [5]) | IC30 [6]
CS(=O)(=O)c1ccccc1CCCNCCOc1cc(F)ccc1Cl | 50 nM | 44 nM | 9.1 nM | – | – | – | –
CS(=O)(=O)c1ccc(Cl)cc1CNCCOc1cc(F)ccc1Cl | 1800 nM | 1100 nM | 17 nM | – | 65 | 110 | 250 nM
COc1ccc2c(c1)S(=O)(=O)CCC2NCCOc1cc(F)ccc1F (stereo unspecified) | – | – | 38 nM | 34.3% | – | – | –
COc1cccc2c1S(=O)(=O)CCC2NCCOc1cc(F)ccc1F (stereo unspecified) | – | – | 170 nM | 17.1% | – | – | –
CS(=O)(=O)c1ccccc1CCNCCOc1cc(F)ccc1Cl | 150 nM | 30 nM | 8.6 nM | – | – | – | –
COc1cccc2c1C(NCCOc1cc(F)ccc1F)CCS2(=O)=O (stereo unspecified) | – | – | 9.5 nM | 28.6% | – | – | –
Fc1ccc(Cl)c(OCCNCc2cccc(Cl)c2)c1 | > 270 nM | > 120 nM | 65 nM | – | – | – | –
O=S1(=O)CCC(NCCOc2cc(F)ccc2Cl)c2ccccc21 (stereo unspecified) | > 270 nM | > 120 nM | 3.9 nM | 52.3% | – | – | 54 nM
O=S1(=O)CC(NCCOc2cc(F)ccc2Cl)c2ccccc21 (stereo unspecified) | > 270 nM | > 120 nM | > 94 nM | – | – | – | –
CC(NCCOc1cc(F)ccc1Cl)c1ccccc1S(C)(=O)=O (stereo unspecified) | > 270 nM | > 120 nM | > 94 nM | – | – | – | –
CS(=O)(=O)c1ccccc1CNCCOc1cc(F)ccc1Cl | > 270 nM | > 120 nM | 4.3 nM | – | – | – | 140 nM
